Autophagy HCS – alters autophagy in cells. MEF GFP-LC3 puncta imaging; test concentration mostly 10 µM. calls only at 10 µM (by protocol). 190,000 tested, 0.98% active. AID 463193;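 active = percentage of spot-positive cells more than 3 SD above its plate mean, without a fluorescence outlier flag or 80% toxicity; inconclusive = no clear call, values can overlap the other calls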
MDM2 E3 inh – inhibitors of human Mdm2 E3 ubiquitin ligase; 210,000 tested, 0.11% active; cell-based MDM2 ubiquitination luciferase reporter, 2 h; 0 = plate control, 100 = twice control, blank-subtracted; signal enhancement, % at 5 µM; AID 1230;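 active = signal enhancement of 30% or more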;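 note: luminescence tracks abundance of the self-degrading MDM2-luciferase fusion protein; higher signal means inhibition of MDM2 E3 ligase activity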
Target sequence (Q00987 whole entry, looked up, the tested form may be a part): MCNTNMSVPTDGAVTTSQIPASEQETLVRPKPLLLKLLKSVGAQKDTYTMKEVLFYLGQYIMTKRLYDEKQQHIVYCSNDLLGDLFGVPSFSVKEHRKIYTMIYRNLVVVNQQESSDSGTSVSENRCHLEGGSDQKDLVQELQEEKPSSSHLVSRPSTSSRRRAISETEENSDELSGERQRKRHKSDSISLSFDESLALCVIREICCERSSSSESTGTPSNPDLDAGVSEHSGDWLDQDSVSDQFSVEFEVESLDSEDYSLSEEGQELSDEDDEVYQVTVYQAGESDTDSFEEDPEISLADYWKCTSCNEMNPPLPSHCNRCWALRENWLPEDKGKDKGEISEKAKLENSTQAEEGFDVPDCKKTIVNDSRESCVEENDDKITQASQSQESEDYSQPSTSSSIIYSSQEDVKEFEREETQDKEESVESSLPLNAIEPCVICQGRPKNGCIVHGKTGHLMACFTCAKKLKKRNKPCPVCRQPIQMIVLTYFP
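Assay system: mammalian cells stably expressing self-ubiquitinating, self-degrading MDM2 E3–luciferase fusion. Quantity: 2000 cells in each well. Medium: DMEM culture medium. Compound dosing: single-point 5 µM. Timing: cell settling 4 h, compound treatment 2 h, both 37 °C. Technique: luciferase luminescence. Read-out basis: percent signal gain over controls, blank-subtracted. Benchmarks: plate controls and plate blanks.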
L929 necroptosis – blocks zVAD induced death of L929 cells; L929 zVAD necroptosis rescue, ATP luminescence, 24 h; with zVAD 60 µM; viability rescue, % at 10 µM; 220,000 tested, 0.38% active; AID 1377;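 active = activation, scaled between plate controls, above about 75%, limit read from the data; inactive = activation under that limit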
Hck-Nef inh – blocks Nef-activated human Hck kinase. Recombinant Hck-YEEI plus Nef, Z-Lyte FRET kinase assay. inhibition, % at 20 µM. 220,000 tested, 0.68% active. AID 463187;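 active = Hck-Nef kinase inhibition above about 50%, limit read from the data; inactive = inhibition below that limit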
Dynein cargo inh – blocks dynein driven cargo transport along microtubules; 3617.4 mouse cells, GR-EGFP nuclear translocation imaging; test concentration mostly 20 µM; stimulated with dexamethasone, 1 µM; stronger effect = lower value; z-score, hits read low; 220,000 tested, 0.47% active;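 active = plate z-score of nuclear minus cytoplasmic receptor signal below a set negative limit, without overly bright fluorescence or cell loss, cut at about -3.5 in these data, passing the limit was not always enough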;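 note: z-score of nuclear minus cytoplasmic ring GR-EGFP intensity difference per well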
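Buffer or medium: tetracycline-free induction medium containing charcoal-stripped FBS / Reagent: dexamethasone agonist, 1.0 µM final, for 30 min / Technique: automated 10x imaging of fixed Hoechst-stained cells / Times: induction 48 h, compound 1 h, agonist 30 min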
TNF death inh – inhibitors of TNF-alpha induced necroptosis in Jurkat FADD-/- cells; Jurkat FADD-/- TNF necroptosis rescue, ATP luminescence, 24 h; 0 = TNF only, 100 = no-TNF cells; activation (protection from cell death), % at 10 µM; 220,000 tested, 0.068% active; AID 463075;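 active = activation, meaning protection from cell death, of at least 50% relative to plate controls; inactive = activation below 50%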;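 note: necroptosis triggered by 40 ng/mL TNF-alpha added together with compound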
Dynein inh conf – dynein cargo transport inhibition, confirmation | calls only at 20 µM | shares compounds with Dynein cargo inh | AID 463116 | 1,000 tested, 69% active | 3617.4 GR-EGFP nuclear translocation imaging, dexamethasone-induced;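 active = inhibition of receptor movement into the nucleus at or above a set limit in both runs, with normal cell brightness and cell count; inconclusive = limit reached in only one run, brightness and count normal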;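 note: dexamethasone at 1 µM final in well for 30 min; nuclear minus cytoplasmic GR-EGFP mean intensity difference in channel 2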
Large screens that a line does not name were inactive (follow-up assays come after a bar, where shown). Hits are enriched below; roughly 2.4% of the tested compounds scored in any of these assays.

COc1cc(N2C(=O)C=CC2=O)c(OC)cc1Cl	Dynein cargo inh -5.1 (no result: Autophagy HCS) | Dynein inh conf active
O=C(O)c1ccc(C=C(c2nc3ccccc3s2)c2nc3ccccc3s2)cc1	Dynein cargo inh -4.6 | Dynein inh conf active
COc1ccc(COc2ccccc2C(=O)Nc2ccccn2)cc1[N+](=O)[O-]	none
COc1ccc(N/C=C/c2nc(SC)nnc2C)cc1	Autophagy HCS active | Dynein inh conf inactive
CCCCCCCOC(=O)C[N+](C)(C)CCOC1CC2CCC1(C)C2(C)C (configuration not stated)	Dynein cargo inh -4.6 | Dynein inh conf inactive
CCOC(=O)c1ccc(N=c2sc(C(=O)OC)cc(=O)n2Cc2ccco2)cc1	Dynein cargo inh -6.3 | Dynein inh conf active
CCCc1cc(-n2ccnc2)n2c(nc3ccccc32)c1C#N	none | Dynein inh conf inactive
Nc1c(C(=O)C2CC2)sc2nc(-c3cccs3)cc(C(F)(F)F)c12	Autophagy HCS inconclusive | Dynein inh conf inactive
COc1ccc(NC(=O)CCc2nc3ccccc3s2)c(OC)c1	Dynein cargo inh -5.7 | Dynein inh conf inactive
Cc1cccc(NC(=S)N=Nc2c(O)n(CN3CCOCC3)c3ccccc23)c1C	none
CC(=O)N(Cc1c(C)nn(-c2ccccc2)c1Cl)c1ccc(Cl)cc1	none
CCOc1cc(CNCCCN2CCOCC2)cc(Br)c1OCc1ccccc1Cl	Dynein cargo inh -5.1 | Dynein inh conf inactive
COc1ccccc1-c1cc(C(F)(F)F)nc(S(=O)(=O)CCCC(=O)Nc2cc(C)on2)n1	none
CCCCCCOC(=O)C[N+](C)(C)CCOC1CC2CCC1(C)C2(C)C (configuration not stated)	none
COc1ccc(C(=O)Cn2c(C)nc([N+](=O)[O-])c2Br)cc1	Dynein cargo inh -5.8 (no result: Autophagy HCS) | Dynein inh conf active
O=C(NCc1cccnc1)/C(=C/c1ccc(-c2cccc(C(F)(F)F)c2)o1)NC(=O)c1ccccc1	none
O=C1/C(=C/c2cccc([N+](=O)[O-])c2)CSc2ccc(Cl)cc21	none (no result: Autophagy HCS)
CC(C)N1C(=O)/C(=C\c2nc3ccccc3c(=O)n2-c2ccccc2)c2ccccc21	Dynein cargo inh -5 | Dynein inh conf active
COc1ccc(CC(=O)n2[nH]c(=O)ccc2=O)cc1OC	Dynein cargo inh -3.6 (no result: Autophagy HCS) | Dynein inh conf inactive
CN(C)C(=O)CSc1nc2ccc(N3C(=O)c4ccccc4C3=O)cc2s1	none (no result: Autophagy HCS)
Cc1c(C(=O)N2CCCCC2)nn(-c2ccc(Cl)cc2)c(=O)c1C#N	none
Cn1c(=O)c([N+](=O)[O-])c(Cl)c2ccccc21	Dynein cargo inh -6.3 | Dynein inh conf active
CCN(CC)c1ccc2cc(-c3nc4ccccc4[nH]3)c(=O)oc2c1	Autophagy HCS active, Dynein cargo inh -5.2 | Dynein inh conf active
O=C(O)Cc1c(-c2ccccc2Cl)c2cc(Br)ccc2[nH]c1=O	none (no result: Autophagy HCS)
CCOC(=O)CCSc1nc(C)cc(C(F)(F)F)c1C#N	Autophagy HCS active | Dynein inh conf inactive
Cc1cc(-n2ccnc2)n2c(nc3ccccc32)c1C#N	none
Nc1c(C(=O)c2ccc(Cl)cc2)sc2nsc(SCCN3CCOCC3)c12	none (no result: Autophagy HCS) | Dynein inh conf inactive
Oc1c(Cl)cc(Cl)c2c1NCCC2	Dynein cargo inh -4.7 | Dynein inh conf inactive
CN(C)c1oc(-c2ccccc2Cl)nc1P(=O)(c1ccccc1)c1ccccc1	none
Cc1ccc(NC(=O)C2=C(c3ccccc3)S(=O)(=O)CCS2(=O)=O)cc1	none
COc1ccc(/C=N/NC(=O)CN(c2ccc(OC)cc2)S(=O)(=O)c2ccccc2)cc1	none
C=CCCCN(Cc1ccccc1)S(=O)(=O)c1ccccc1Br	none (no result: Autophagy HCS)
Cc1ccc(Nc2nc(N/N=C/c3c[nH]c4ccccc34)nc(N3CCOCC3)n2)cc1	none
O=c1cc(C(Cl)(Cl)Cl)oc2c1ccc1ccccc12	Autophagy HCS active, Dynein cargo inh -4 | Dynein inh conf active
O=C(COC(=O)C1CC(O)CN1S(=O)(=O)c1ccc(Cl)cc1)c1cccc(Cl)c1 (configuration not stated)	none (no result: L929 necroptosis)
Cc1sc(/C=C2\C(=O)ON=C2c2ccccc2)cc1Br	none
CCCCc1ccc(/C=C2\C(=O)c3ccccc3C(O)=C2C(=O)OCC)cc1	Dynein cargo inh -4.2 | Dynein inh conf active
O=[N+]([O-])c1ccc(Sc2nccn2Cc2ccccc2)c([N+](=O)[O-])c1	Dynein cargo inh -4.6 | Dynein inh conf active
O=C(CN1CCCCC1)NNc1nc(-c2ccccc2)c2cc(Br)ccc2n1	none (no result: Autophagy HCS)
CCCN1C(=O)/C(=C/C=C2\N(CC)c3ccccc3C2(C)C)SC1=S	Autophagy HCS active | Dynein inh conf inactive
COC(=O)c1cc([N+](=O)[O-])c(-n2ccnc2)c([N+](=O)[O-])c1	Dynein cargo inh -3.5 | Dynein inh conf active
COCc1cc(S(=O)c2ccc(Cl)cc2)nc(C)n1 (configuration not stated)	Dynein cargo inh -4.5 | Dynein inh conf active
COC(=O)c1ccccc1S(=O)(=O)Nc1ccc(OC)nc1	none
COc1ccc(CNn2c(-c3ccccc3F)nc3ccccc3c2=O)cc1OC	none
Cc1ccc(NC(=O)CSc2n[nH]c(-c3ccncc3)n2)cc1C	none
COCCCNC(=O)/C(C#N)=c1\s/c(=C\c2ccccc2OC(F)F)c(=O)n1CCCOC	none
O=C(NCc1cccnc1)/C(=C/c1ccc(-c2ccc(Cl)cc2)o1)S(=O)(=O)c1ccccc1	Dynein cargo inh -5.3 | Dynein inh conf active
CCN(CC)c1ccc2cc(-c3nc(-c4ccc(OC)cc4)cs3)c(=O)oc2c1	Dynein cargo inh -5.1 (no result: Autophagy HCS) | Dynein inh conf active
Cn1cc(Br)c(NC(=O)/C=C/C(=O)O)n1	Dynein cargo inh -6.2 (no result: Autophagy HCS) | Dynein inh conf active
COc1ccc2c(c1)c1ccc3c(c1n2C)C(=O)C=CC3=O	Dynein cargo inh -5.8 (no result: Autophagy HCS) | Dynein inh conf active
CCCCN1C(=O)/C(=C/C=C2\Oc3ccccc3N2CC)SC1=S	Autophagy HCS active | Dynein inh conf active
Cc1sc2nc(CN(C(=O)NC3CCCCC3)C3CCCCC3)[nH]c(=O)c2c1C	none
Cn1ncc(Cl)c1C(=O)N1CCN(c2ncccn2)CC1	none
CNc1ccc(/C=C2\CSc3ccccc3C2=O)cc1[N+](=O)[O-]	Dynein cargo inh -4 | Dynein inh conf inactive
CN(C)C(=S)SCCn1c(N)nc(N(C)C)nc1=O	none (no result: Autophagy HCS)
